Series [1] has as its system A549. Briefly: Cellular uptake in human A549 cells incubated for 1 hr followed by compound washout measured after 8 hrs by HPLC-MS/MS analysis. The note with it: a549, 1 h. The format is ADME, cell-based. The method, boiled down:
(§1)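 A549 cells (wild-type EGFR) exposed to 1 µM extracellular compound for 1 h; intracellular content quantified by HPLC-ESI-MS/MS immediately after or 8 h after removal of compound (drug-free incubation) as pmol/mg protein; converted to µM using average cell volume per mg protein estimated from equilibrium distribution of 3-O-methyl-D-[1-³H]glucose in A549 cells.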

For series [2], the system named is A549. Briefly: Cellular uptake in human A549 cells incubated for 1 hr followed by compound washout measured at 1 hr by HPLC-MS/MS analysis. As to conditions: a549, 1 h. The format is ADME, cell-based. A digest of the protocol:
as §1

Series [3] can be described thus: Stability of the compound in human A549 cell lysates up to 24 hrs in presence of cysteine. The format is physicochemical. The note with it: a549, 24 h. A digest of the protocol:
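Compound incubated with A549 cell lysate plus molar excess of cysteine as trapping reagent; cysteine conjugate formation monitored by HPLC–MS for up to 24 h.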

A short description of series [4]: Percentage unbound in human A549 cells at 1 uM after 4 hrs by equilibrium dialysis method. The format is ADME, cell-based. For orientation: Equilibrium dialysis compares concentrations on both sides of a semipermeable membrane.
In series [5] the target is T1, Epidermal growth factor receptor (Homo sapiens, UniProt P00533). In words: Inhibition of wild type EGFR autophosphorylation in human A549 cells incubated for 1 hr followed by compound washout measured after 8 hrs by Western blot analysis. The series is classed as cell-based. For orientation: A western blot detects proteins with antibodies after separation by electrophoresis.
T1 sequence (P00533 whole entry): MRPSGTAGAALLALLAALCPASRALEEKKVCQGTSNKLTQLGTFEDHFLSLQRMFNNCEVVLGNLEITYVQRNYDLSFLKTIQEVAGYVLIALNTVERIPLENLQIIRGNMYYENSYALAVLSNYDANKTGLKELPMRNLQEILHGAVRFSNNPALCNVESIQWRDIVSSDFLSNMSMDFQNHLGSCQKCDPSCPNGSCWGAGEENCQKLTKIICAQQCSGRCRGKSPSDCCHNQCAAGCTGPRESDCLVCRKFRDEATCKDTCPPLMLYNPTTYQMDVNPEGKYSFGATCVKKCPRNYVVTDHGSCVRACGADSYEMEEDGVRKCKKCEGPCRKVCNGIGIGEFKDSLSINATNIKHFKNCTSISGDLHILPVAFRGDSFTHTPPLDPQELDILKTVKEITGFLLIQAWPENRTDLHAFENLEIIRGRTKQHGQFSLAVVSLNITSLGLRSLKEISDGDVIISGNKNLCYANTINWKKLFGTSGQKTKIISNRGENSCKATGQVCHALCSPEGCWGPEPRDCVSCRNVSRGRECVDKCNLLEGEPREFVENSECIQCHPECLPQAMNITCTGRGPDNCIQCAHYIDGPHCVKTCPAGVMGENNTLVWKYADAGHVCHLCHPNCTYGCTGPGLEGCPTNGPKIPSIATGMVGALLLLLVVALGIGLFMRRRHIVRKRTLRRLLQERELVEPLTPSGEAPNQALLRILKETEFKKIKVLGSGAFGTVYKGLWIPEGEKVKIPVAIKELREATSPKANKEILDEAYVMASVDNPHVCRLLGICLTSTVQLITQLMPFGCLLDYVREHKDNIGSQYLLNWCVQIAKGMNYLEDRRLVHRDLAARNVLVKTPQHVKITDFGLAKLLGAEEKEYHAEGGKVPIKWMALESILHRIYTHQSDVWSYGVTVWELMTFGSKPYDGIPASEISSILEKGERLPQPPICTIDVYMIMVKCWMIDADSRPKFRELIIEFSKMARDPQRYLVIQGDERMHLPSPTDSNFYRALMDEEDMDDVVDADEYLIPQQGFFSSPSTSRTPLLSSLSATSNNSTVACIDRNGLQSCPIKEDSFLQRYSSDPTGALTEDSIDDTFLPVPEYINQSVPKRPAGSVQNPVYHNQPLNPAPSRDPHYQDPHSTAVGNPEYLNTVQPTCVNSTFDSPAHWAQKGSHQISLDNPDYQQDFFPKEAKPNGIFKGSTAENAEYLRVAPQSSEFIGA

Series [6] addresses T1, Epidermal growth factor receptor. In words: Inhibition of wild type EGFR autophosphorylation in human A549 cells incubated for 1 hr followed by compound washout measured at 1 hr by Western blot analysis. The series is classed as cell-based.
The target is the same in series [7]. In words: Inhibition of wild type EGFR autophosphorylation in human A549 cells at 1 uM incubated for 1 hr followed by compound washout measured after 8 hrs by Western blot analysis. The series is classed as cell-based. A digest of the protocol: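 A549 cells expressing wild-type EGFR treated 1 h with inhibitor at 1 µM, then washed with drug-free medium; EGFR autophosphorylation in intact cells read by Western blot 8 h after compound removal; percent inhibition as mean of at least two independent experiments ± SEM.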

For series [8] the target is unchanged.
Series [9] shares this target. As to conditions: A549, at 1 µM.
Series [10] has the same target. The note with it: at 1 µM.

Active and inactive are the calls of the source. The rule behind the calls is not given here. Where only a bound is given, the exact number is not on record here.

Take `C=CC(=O)Nc1ccc2ncnc(Nc3cccc(Br)c3)c2c1`: the Drug uptake in series [1] and in series [2] was under 0.05 µM each time.

In the case of `O=C(COc1c(F)c(F)c(F)c(F)c1F)Nc1ccc2ncnc(Nc3cccc(Br)c3)c2c1`, in series [3], the Stability entry is listed as “Stable”. Moreover, the Drug uptake was 3.6 µM in series [1] and 240 µM in [2].

Turning to `Brc1cccc(Nc2ncnc3ccc(NCCCN4CCCCC4)cc23)c1`, the fraction unbound (as a rule, the share of the substance not bound to proteins or other matrix) at 4 h, 1 µM in [4] is 0.077. In addition, the Drug uptake in series [1] amounted to 105 µM; in series [2] it was 324 µM. Further, the figures for the IC50 in series [5], in series [6] and in series [8] were 14.1 nM, 1.7 nM and 0.41 nM, respectively. In addition, the inhibition (in general, the relative decrease from the control value, in per cent) in series [7] was 90%; in series [9] it was 95%.

`Nc1ccc2ncnc(Nc3cccc(Br)c3)c2c1`: the Drug uptake in [1] is under 0.05 µM; in series [2], 13 µM.

For the compound `CN(C)CCC(=O)Nc1ccc2ncnc(Nc3cccc(Br)c3)c2c1`, the Drug uptake in series [1] was under 0.05 µM; in series [2], 26 µM.

Consider `O=C(CCCN1CCCCC1)Nc1ccc2ncnc(Nc3cccc(Br)c3)c2c1`, for which, in [3], the Stability result is “Stable”. Further, the fraction unbound at 4 h, 1 µM in series [4] turned out to be 0.157. The Drug uptake is 7.2 µM in series [1] and 147 µM in [2]. Besides, the IC50 (usually the concentration that inhibits the measured activity by half) in series [5] is 13.5 nM; in series [6], 5.7 nM; in series [8], 0.63 nM. In addition, the inhibition in series [7] was 96%; in series [9], 98%. The inhibition result in series [10] was “inactive”.

With `O=C(CCOc1ccccc1)Nc1ccc2ncnc(Nc3cccc(Br)c3)c2c1`, the Stability result in series [3] was “Stable”. Further, the Drug uptake in series [1] is 0.7 µM; in series [2], 72 µM.

Consider `COc1cc2ncnc(Nc3ccc(F)c(Cl)c3)c2cc1OCCCN1CCOCC1` [GEFITINIB], for which the fraction unbound at 4 h, 1 µM in [4] came to 0.322. Moreover, the Drug uptake in series [1] came to 2.3 µM; in [2] it was 271 µM.

The record behind these values is ChEMBL document CHEMBL2424521, “Long-lasting inhibition of EGFR autophosphorylation in A549 tumor cells by intracellular accumulation of non-covalent inhibitors” (Bioorg Med Chem Lett, 2013).
